From ChEMBL document CHEMBL3045755, “Specific and differential inhibition of very-long-chain fatty acid elongases from Arabidopsis thaliana by different herbicides” (Proc Natl Acad Sci U S A, 2004)
Active and inactive are the calls of the source. No cut-off for these calls is given here.

How the values were obtained:
[1] = target: T1, 3-ketoacyl-CoA synthase 2 (Arabidopsis thaliana) (UniProt Q5XEP9); assay: Inhibition of Arbidopsis thaliana C-terminal His-tagged At1g04220 expressed in Saccharomyces cerevisiae INVSc1 at 100 uM after 18 to 20 hr by GC/MS analysis
T1 sequence (whole entry): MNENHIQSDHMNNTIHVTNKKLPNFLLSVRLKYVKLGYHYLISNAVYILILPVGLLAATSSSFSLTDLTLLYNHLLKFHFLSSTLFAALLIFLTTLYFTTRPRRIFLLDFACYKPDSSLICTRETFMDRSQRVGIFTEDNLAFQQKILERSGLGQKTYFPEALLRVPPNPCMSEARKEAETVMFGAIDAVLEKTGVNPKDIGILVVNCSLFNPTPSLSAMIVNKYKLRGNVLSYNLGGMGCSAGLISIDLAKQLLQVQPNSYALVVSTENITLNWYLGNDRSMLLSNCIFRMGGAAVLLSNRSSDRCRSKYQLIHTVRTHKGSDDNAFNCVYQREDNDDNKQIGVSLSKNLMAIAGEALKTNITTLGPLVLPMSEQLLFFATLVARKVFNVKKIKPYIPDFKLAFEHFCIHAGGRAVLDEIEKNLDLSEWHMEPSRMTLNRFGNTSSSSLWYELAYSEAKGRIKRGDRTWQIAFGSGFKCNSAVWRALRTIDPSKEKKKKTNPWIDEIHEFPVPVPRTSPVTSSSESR
How it was run: (§1)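 pYES2 galactose-inducible constructs in INVSc1, grown at 28°C in uracil-dropout minimal medium with 2% glucose. Log-phase cells were induced in 1% raffinose/2% galactose with herbicide at final 100 μM, in 50-ml culture for 18–20 h, then freeze-dried. FAMEs were made in 1 M methanolic HCl/5% dimethoxypropane at 80°C for 1 h under N2 and run on GC/MS. VLCFA profile was compared with herbicide-free elongase-expressing cells.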

[2] = target: T2, 3-ketoacyl-CoA synthase 20 (Arabidopsis thaliana) (UniProt Q9FG87); assay: Inhibition of Arbidopsis thaliana C-terminal His-tagged At5g43760 expressed in Saccharomyces cerevisiae INVSc1 at 100 uM after 18 to 20 hr by GC/MS analysis; how it was run: as §1
T2 sequence (whole entry): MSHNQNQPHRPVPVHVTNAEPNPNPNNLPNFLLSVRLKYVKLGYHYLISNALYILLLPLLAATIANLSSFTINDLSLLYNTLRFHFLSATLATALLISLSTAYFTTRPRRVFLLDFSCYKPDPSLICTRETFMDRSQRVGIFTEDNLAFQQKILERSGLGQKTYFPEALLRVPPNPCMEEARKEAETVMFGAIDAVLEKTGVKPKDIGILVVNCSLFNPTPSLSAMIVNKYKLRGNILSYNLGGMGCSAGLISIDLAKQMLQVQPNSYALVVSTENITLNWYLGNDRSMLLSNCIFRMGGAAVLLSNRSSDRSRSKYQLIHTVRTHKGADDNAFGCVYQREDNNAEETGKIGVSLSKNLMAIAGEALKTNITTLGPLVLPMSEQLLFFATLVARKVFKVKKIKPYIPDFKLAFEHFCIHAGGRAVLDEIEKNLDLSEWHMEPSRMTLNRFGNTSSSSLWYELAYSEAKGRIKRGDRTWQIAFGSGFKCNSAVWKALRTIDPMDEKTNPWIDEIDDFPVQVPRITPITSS

Saccharomyces cerevisiae = assay: Growth inhibition of Saccharomyces cerevisiae INVSc1 at 100 uM after 18 to 20 hr; type: organism-based; details: in vivo
How it was run: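 Yeast strains expressing the active elongases were induced in raffinose/galactose medium with herbicide at 100 μM for the 18–20 h incubation. Growth was followed by optical density and compared with cultures lacking inhibitor.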

[3] = target: T3, 3-ketoacyl-CoA synthase 17 (Arabidopsis thaliana) (UniProt O65677); assay: Inhibition of Arbidopsis thaliana C-terminal His-tagged KCS2 expressed in Saccharomyces cerevisiae INVSc1 at 100 uM after 18 to 20 hr by GC/MS analysis; how it was run: as §1
T3 sequence (whole entry): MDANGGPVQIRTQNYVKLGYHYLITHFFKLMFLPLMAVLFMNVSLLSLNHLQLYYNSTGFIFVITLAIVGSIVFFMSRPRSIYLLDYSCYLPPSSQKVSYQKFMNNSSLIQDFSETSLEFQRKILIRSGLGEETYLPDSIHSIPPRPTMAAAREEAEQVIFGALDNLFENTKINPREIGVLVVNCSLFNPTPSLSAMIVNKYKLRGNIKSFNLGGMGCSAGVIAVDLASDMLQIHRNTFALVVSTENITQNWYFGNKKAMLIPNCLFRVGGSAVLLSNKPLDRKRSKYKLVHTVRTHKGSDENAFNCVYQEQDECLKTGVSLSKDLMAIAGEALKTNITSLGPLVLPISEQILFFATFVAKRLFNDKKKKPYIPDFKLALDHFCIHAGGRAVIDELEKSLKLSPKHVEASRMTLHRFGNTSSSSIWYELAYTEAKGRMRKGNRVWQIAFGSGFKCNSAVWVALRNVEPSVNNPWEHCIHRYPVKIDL

[4] = target: T4, 3-ketoacyl-CoA synthase 1 (Arabidopsis thaliana) (UniProt Q9MAM3); assay: Inhibition of Arbidopsis thaliana C-terminal His-tagged KCS1 expressed in Saccharomyces cerevisiae INVSc1 at 100 uM after 18 to 20 hr by GC/MS analysis; how it was run: as §1
T4 sequence (whole entry): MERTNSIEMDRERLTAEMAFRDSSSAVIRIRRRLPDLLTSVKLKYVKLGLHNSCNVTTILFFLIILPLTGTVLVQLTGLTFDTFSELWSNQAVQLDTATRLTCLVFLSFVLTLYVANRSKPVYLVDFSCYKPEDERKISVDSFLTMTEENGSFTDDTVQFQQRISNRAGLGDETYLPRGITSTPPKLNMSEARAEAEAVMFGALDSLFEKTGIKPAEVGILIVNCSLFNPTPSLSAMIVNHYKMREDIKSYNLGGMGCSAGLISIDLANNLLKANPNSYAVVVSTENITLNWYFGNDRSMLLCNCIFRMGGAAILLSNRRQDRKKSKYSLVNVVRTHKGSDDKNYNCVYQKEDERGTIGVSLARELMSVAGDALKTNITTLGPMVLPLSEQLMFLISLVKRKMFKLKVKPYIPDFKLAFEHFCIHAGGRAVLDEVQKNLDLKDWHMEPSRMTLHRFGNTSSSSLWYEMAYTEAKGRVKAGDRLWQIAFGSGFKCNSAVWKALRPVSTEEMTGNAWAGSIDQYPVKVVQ

Arabidopsis thaliana = assay: Herbicidal activity against Arabidopsis thaliana assessed as apperance of fiddle head phenotype; type: functional, organism-based
[5] = target: T5, 3-ketoacyl-CoA synthase 5 (Arabidopsis thaliana) (UniProt Q9C6L5); assay: Inhibition of Arbidopsis thaliana C-terminal His-tagged CER60 expressed in Saccharomyces cerevisiae INVSc1 at 100 uM after 18 to 20 hr by GC/MS analysis; how it was run: as §1
T5 sequence (whole entry): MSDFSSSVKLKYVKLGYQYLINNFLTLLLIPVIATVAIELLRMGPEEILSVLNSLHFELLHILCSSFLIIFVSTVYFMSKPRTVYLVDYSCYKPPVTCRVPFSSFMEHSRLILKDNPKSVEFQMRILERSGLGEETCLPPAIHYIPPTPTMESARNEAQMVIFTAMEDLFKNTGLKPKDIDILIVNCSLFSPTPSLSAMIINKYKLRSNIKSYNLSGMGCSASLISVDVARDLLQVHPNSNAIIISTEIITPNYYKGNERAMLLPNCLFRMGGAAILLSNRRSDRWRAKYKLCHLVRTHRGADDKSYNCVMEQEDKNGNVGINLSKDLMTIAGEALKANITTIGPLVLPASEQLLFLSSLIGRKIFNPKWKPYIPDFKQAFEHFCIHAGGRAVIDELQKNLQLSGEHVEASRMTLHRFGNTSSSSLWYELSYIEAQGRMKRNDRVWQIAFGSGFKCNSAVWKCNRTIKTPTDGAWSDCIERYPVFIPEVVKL

[6] = target: T6, 3-ketoacyl-CoA synthase 18 (Arabidopsis thaliana) (UniProt Q38860); assay: Inhibition of Arbidopsis thaliana C-terminal His-tagged FAE1 expressed in Saccharomyces cerevisiae INVSc1 at 100 uM after 18 to 20 hr by GC/MS analysis; how it was run: as §1
T6 sequence (whole entry): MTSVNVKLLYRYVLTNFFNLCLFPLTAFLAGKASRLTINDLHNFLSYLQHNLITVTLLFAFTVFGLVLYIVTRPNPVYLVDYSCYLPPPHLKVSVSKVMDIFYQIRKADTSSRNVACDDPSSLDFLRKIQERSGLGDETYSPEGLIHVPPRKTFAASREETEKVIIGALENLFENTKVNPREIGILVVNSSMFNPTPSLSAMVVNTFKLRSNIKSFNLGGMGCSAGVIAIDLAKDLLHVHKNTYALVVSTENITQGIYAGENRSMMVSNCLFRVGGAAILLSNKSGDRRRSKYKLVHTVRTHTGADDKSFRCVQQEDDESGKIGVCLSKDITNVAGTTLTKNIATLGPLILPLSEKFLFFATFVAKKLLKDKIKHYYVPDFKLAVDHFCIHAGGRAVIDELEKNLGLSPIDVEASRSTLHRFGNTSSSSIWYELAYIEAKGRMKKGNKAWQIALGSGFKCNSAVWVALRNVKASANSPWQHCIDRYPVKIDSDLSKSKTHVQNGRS

| Structure (SMILES) | inhibition [1] | inhibition [2] | Activity (Saccharomyces cerevisiae) | inhibition [3] | inhibition [4] | Activity (Arabidopsis thaliana) | inhibition [5] | inhibition [6] |
| --- | --- | --- | --- | --- | --- | --- | --- | --- |
| CCc1cccc(CC)c1N(COC)C(=O)CCl [ALACHLOR] | inactive | Active | Non-toxic | Active | Active | inactive | Active | inactive |
| CCS(=O)(=O)Oc1ccc2c(c1)C(C)(C)CO2 [BENFURESATE] | inactive | inactive | Non-toxic | inactive | inactive | Active | inactive | inactive |
| CCN(CC)C(=O)n1cnc(S(=O)(=O)c2c(C)cc(C)cc2C)n1 [CAFENSTROLE] | Active | Active | Non-toxic | Active | Active | Active | Active | Active |
| CN(C)C(=O)C(c1ccccc1)c1ccccc1 [DIPHENAMIDE] | inactive | inactive | Non-toxic | inactive | inactive | inactive | inactive | inactive |
| CCOC1Oc2ccc(OS(C)(=O)=O)cc2C1(C)C (configuration not stated) [ETHOFUMESATE] | inactive | inactive | Non-toxic | inactive | inactive | Active | inactive | inactive |
| CCN(C(=O)n1nnn(-c2ccccc2Cl)c1=O)C1CCCCC1 [FENTRAZAMIDE] | inactive | Active | Non-toxic | Active | Active | Active | inactive | inactive |
| CC(C)N(C(=O)COc1nnc(C(F)(F)F)s1)c1ccc(F)cc1 [FLUFENACET] | Active | Active | Non-toxic | Active | Active | Active | Active | Active |
| CCN(CC)C(=O)C(C)Oc1cccc2ccccc12 (configuration not stated) [NAPROPAMIDE] | inactive | inactive | Non-toxic | inactive | inactive | inactive | inactive | inactive |
| CC(C)N(C(=O)SCC(Cl)=C(Cl)Cl)C(C)C [TRIALLATE] | inactive | inactive | Non-toxic | inactive | inactive | inactive | Active | inactive |
